# Published values collected from several papers.
# Protocols differ between the studies behind these lines.
# Target: LIM domain kinase 1 (LIMK1, Homo sapiens, UniProt P53667)
SMILES,assay,setting,endpoint,result
CC(C)(C)c1cc(C=C(C#N)C#N)cc(Br)c1O,"enzyme activity, inhibitor",0.5 µM,remaining activity,98.5%
Cn1cc(-c2cccc(N3CCc4c(sc5c4CC(C)(C)C5)C3=O)c2CO)cc(Nc2ccncn2)c1=O,"enzyme activity, inhibitor",1 µM,inhibition,9%
COc1ncccc1-c1cnn2ccc(N3CCN(C(=O)OC(C)C)CC3)nc12,"binding, competition with immobilised ligand",1 µM,remaining binding,100%
Nc1ncc(-c2nc(N3CCOCC3)nc(N3CCOCC3)n2)c(C(F)F)n1,"binding, competition with immobilised ligand",10 µM,remaining binding,86%
COc1cc(Nc2ncc(F)c(Nc3ccc4c(n3)NC(=O)C(C)(C)O4)n2)cc(OC)c1OC,"binding, competition with immobilised ligand",10 µM,inhibition,85%
O=c1[nH]c2ccccc2n1C1CCN(Cc2ccc(-c3[nH]c4cc5ncnc5cc4nc3-c3ccccc3)cc2)CC1,cell-free assay,0.5 µM,remaining signal,110%
Cn1cncc1[C@](O)(COc1ccc(C#N)cc1-c1ccc(OC(F)(F)F)cc1)c1ccc(C#N)cc1,"cell-free assay, competition with immobilised ligand",1 µM,remaining binding,89%
Cn1cc(-c2cc(F)cc(N3CCn4c(cc5c4CCCC5)C3=O)c2CO)cc(Nc2ccc(N3CCN(C4COC4)CC3)cn2)c1=O,"enzyme activity, inhibitor",0.1 µM,inhibition,2%
N#CC1(c2ccccn2)CCN(Cc2cc(C(=O)O)c(=O)n3ccccc23)CC1,"cell-free assay, competition with immobilised ligand",1 µM,remaining binding,100%
Cc1nn(C)cc1-c1nc2c(N3CCN(Cc4ccc(Cl)cc4)CC3)c(Cl)cnc2[nH]1,"binding, competition with immobilised ligand",1 µM,remaining binding,58%
